The source made the active and inactive calls. No cut-off for these calls is given here.
What was measured:
DU-145 = test: Cytotoxicity against human DU145 cells after 48 hrs by MTT assay; type: functional, cell-based; settings: DU-145, 48 h
Outline: (§1)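 Human cancer cell lines (A549 lung, MCF-7 breast, DU-145 prostate, HeLa cervical) exposed to compounds for 48 h; 50% inhibitory concentration derived, average of three individual experiments; doxorubicin reference agent.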

MCF7 = test: Cytotoxicity against human MCF7 cells after 48 hrs by MTT assay; type: functional, cell-based; settings: MCF7, 48 h; outline: as §1
HeLa = test: Cytotoxicity against human HeLa cells after 48 hrs by MTT assay; type: functional, cell-based; outline: as §1
A549 = test: Cytotoxicity against human A549 cells after 48 hrs by MTT assay; type: functional, cell-based; settings: A549, 48 h; outline: as §1
[1] = molecular target: DNA topoisomerase II (Homo sapiens) (UniProt P11388+Q02880); test: Interfacial poisoning activity at DNA-topoisomerase 2 (unknown origin) using catenated kDNA as substrate assessed as linear DNA formation at 1 to 100 uM after 30 mins by agarose gel electrophoresis; type: protein assay
Outline: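 Catenated DNA incubated with topo II and compound at 1, 10 and 100 µM; gel products scored for linear DNA (poison type) versus nicked circular/relaxed DNA retained in wells (catalytic inhibitor type); etoposide at 1, 10, 100 µM as control.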

Row | SMILES | IC50 (DU-145) | IC50 (MCF7) | IC50 (HeLa) | IC50 (A549) | Activity [1]
1 | C=CCSC(=S)NCc1cc2c3ccccc3n(C)c2c(-c2cc(OC)c(OC)c(OC)c2)n1 | 19.4 µM | 20.6 µM | 19.9 µM | 18.1 µM | 
2 | NCc1cc2c([nH]c3ccccc32)c(-c2ccc(C(F)(F)F)cc2)n1 | 9.12 µM | 12 µM | 15.8 µM | 15.8 µM | 
3 | C=CCSC(=S)NCc1cc2c([nH]c3ccccc32)c(-c2cc(OC)c(OC)c(OC)c2)n1 | 13.8 µM | 15.8 µM | 23.2 µM | 12.8 µM | 
4 | C=CCSC(=S)NCc1cc2c3ccccc3n(C)c2c(-c2ccc(OC)cc2)n1 | 2.5 µM | 3.2 µM | 8.3 µM | 10 µM | 
5 | COc1cc(-c2nc(CNC(=S)SC)cc3c2[nH]c2ccccc23)cc(OC)c1OC | 5.62 µM | 8.91 µM | 11.3 µM | 8.12 µM | 
6 | COc1ccc(-c2nc(CN)cc3c2[nH]c2ccccc23)cc1 | 17.4 µM | 18.9 µM | 18.6 µM | 17.8 µM | 
7 | COc1ccc(-c2nc(CNC(=S)SCc3ccccc3)cc3c2[nH]c2ccccc23)cc1 | 13.8 µM | 10 µM | 24.1 µM | 17.7 µM | 
8 | COc1cc(-c2nc(CNC(=S)SC)cc3c4ccccc4n(C)c23)cc(OC)c1OC | 6.16 µM | 15.2 µM | 16.9 µM | 12.5 µM | 
9 | COc1cc(-c2nc(CN)cc3c4ccccc4n(C)c23)cc(OC)c1OC | 14.8 µM | 15.1 µM | 19.9 µM | 18.2 µM | 
10 | Cn1c2ccccc2c2cc(CNC(=S)SCc3ccccc3)nc(-c3ccc(C(F)(F)F)cc3)c21 | 2.08 µM | 4.31 µM | 4.78 µM | 5.12 µM | 
11 | COc1ccc(-c2nc(CNC(=S)SC)cc3c4ccccc4n(C)c23)cc1 | 1.41 µM | 1.51 µM | 2.57 µM | 5.12 µM | 
12 | C=CCSC(=S)NCc1cc2c3ccccc3n(C)c2c(-c2ccc(C(F)(F)F)cc2)n1 | 1.99 µM | 4.78 µM | 4.67 µM | 4.26 µM | 
13 | C=CCSC(=S)NCc1cc2c3ccccc3n(C)c2c(-c2ccc(F)cc2)n1 | 2.88 µM | 3.01 µM | 2.57 µM | 6.02 µM | 
14 | Cn1c2ccccc2c2cc(CN)nc(-c3ccc(C(F)(F)F)cc3)c21 | 7.76 µM | 11.7 µM | 15.1 µM | 19.2 µM | 
15 | C=CCSC(=S)NCc1cc2c([nH]c3ccccc32)c(-c2ccc(OC)cc2)n1 | 46.7 µM | 38.8 µM | 59.1 µM | 51.4 µM | 
16 | COc1cccc2c1C(=O)c1c(O)c3c(c(O)c1C2=O)C[C@@](O)(C(=O)CO)C[C@@H]3O[C@H]1C[C@H](N)[C@H](O)[C@H](C)O1 [DOXORUBICIN] | 1.38 µM | 0.96 µM | 2.63 µM | 1.58 µM | 

Row | SMILES | IC50 (DU-145) | IC50 (MCF7) | IC50 (HeLa) | IC50 (A549) | Activity [1]
17 | COc1ccc(-c2nc(CN)cc3c4ccccc4n(C)c23)cc1 | 12.8 µM | 16.6 µM | 14.8 µM | 20.1 µM | 
18 | C=CCSC(=S)NCc1cc2c([nH]c3ccccc32)c(-c2ccc(F)cc2)n1 | 3.98 µM | 6.6 µM | 4.46 µM | 16.7 µM | 
19 | COc1cc(-c2nc(CN)cc3c2[nH]c2ccccc23)cc(OC)c1OC | 18.3 µM | 18.6 µM | 21.7 µM | 15.1 µM | 
20 | CSC(=S)NCc1cc2c([nH]c3ccccc32)c(-c2ccc(C(F)(F)F)cc2)n1 | 9.54 µM | 15.8 µM | 12.6 µM | 16.9 µM | 
21 | COc1ccc(-c2nc(CNC(=S)SCc3ccccc3)cc3c4ccccc4n(C)c23)cc1 | 6.91 µM | 3.36 µM | 13.8 µM | 9.12 µM | 
22 | Cn1c2ccccc2c2cc(CNC(=S)SCc3ccccc3)nc(-c3ccc(F)cc3)c21 | 4.78 µM | 2.75 µM | 3.16 µM | 6.76 µM | 
23 | COc1cc([C@@H]2c3cc4c(cc3[C@@H](O[C@@H]3O[C@@H]5CO[C@@H](C)O[C@H]5[C@H](O)[C@H]3O)[C@H]3COC(=O)[C@H]23)OCO4)cc(OC)c1O |  |  |  |  | Active
24 | COc1cc(-c2nc(CNC(=S)SCc3ccccc3)cc3c2[nH]c2ccccc23)cc(OC)c1OC | 17.3 µM | 25.8 µM | 14.5 µM | 27.5 µM | 
25 | Cn1c2ccccc2c2cc(CN)nc(-c3ccc(F)cc3)c21 | 10 µM | 16.6 µM | 20.5 µM | 19.5 µM | 
26 | FC(F)(F)c1ccc(-c2nc(CNC(=S)SCc3ccccc3)cc3c2[nH]c2ccccc23)cc1 | 5.88 µM | 12.3 µM | 3.98 µM | 9.33 µM | 
27 | COc1cc(-c2nc(CNC(=S)SCc3ccccc3)cc3c4ccccc4n(C)c23)cc(OC)c1OC | 10.6 µM | 13.9 µM | 12.3 µM | 14.1 µM | 
28 | Fc1ccc(-c2nc(CNC(=S)SCc3ccccc3)cc3c2[nH]c2ccccc23)cc1 | 3.71 µM | 7.41 µM | 3.81 µM | 39.8 µM | 
29 | COc1ccc(-c2nc(CNC(=S)SC)cc3c2[nH]c2ccccc23)cc1 | 1.14 µM | 8.51 µM | 7.78 µM | 7.94 µM | 
30 | C=CCSC(=S)NCc1cc2c([nH]c3ccccc32)c(-c2ccc(C(F)(F)F)cc2)n1 | 7.76 µM | 10.9 µM | 10.6 µM | 18.6 µM | 
31 | NCc1cc2c([nH]c3ccccc32)c(-c2ccc(F)cc2)n1 | 13.8 µM | 17.9 µM | 22.5 µM | 21.1 µM | 
32 | CSC(=S)NCc1cc2c3ccccc3n(C)c2c(-c2ccc(F)cc2)n1 | 1.45 µM | 1.86 µM | 2.39 µM | 5.62 µM | 

Reference: ChEMBL document CHEMBL3603803, “Design and synthesis of dithiocarbamate linked β-carboline derivatives: DNA topoisomerase II inhibition with DNA binding and apoptosis inducing ability” (Bioorg Med Chem, 2015)
